Data: ChEMBL document CHEMBL1629510, “Efficient synthesis of (6-deoxy-glycopyranosid-6-yl) sulfone derivatives and their effect on Ca2+-ATPase” (Eur J Med Chem, 2010)

Key:
Type in all cases: microsomes
Settings in all cases: Microsome
[1] = species: Capra hircus; assay: Induction of magnesium independent calcium-transporting ATPase activity in goat spermatozoa microsomal membranes at 20 ug by spectrophotometry in presence of 1 mM of calcium channel blocker orthovanadate
Summary of the method: (§1)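 The compound (20 µg) was added together with a fixed concentration of the blocker. Reactions were stopped with 7% ice-cold TCA and read spectrophotometrically. Ca2+-dependent activity (+Ca2+ minus −Ca2+) is given as percent stimulation or inhibition, averaged over four assays.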

[2] = species: Capra hircus; assay: Induction of magnesium independent calcium-transporting ATPase activity in goat spermatozoa microsomal membranes at 20 ug by spectrophotometry in presence of 300 uM of calcium channel blocker verapamil; summary of the method: as §1
[3] = species: Capra hircus; assay: Induction of magnesium independent calcium-transporting ATPase activity in goat spermatozoa microsomal membranes at 20 ug by spectrophotometry in presence of […] of calcium channel blocker thapsigargin; summary of the method: as §1
[4] = species: Capra hircus; assay: Induction of magnesium independent calcium-transporting ATPase activity in goat spermatozoa microsomal membranes at 70 nM by spectrophotometry
Summary of the method: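 Mg2+-independent Ca2+-ATPase in goat sperm microsomes (2 µg protein) was measured without blockers over varying compound concentrations. Incubation used 3 mM ATP in imidazole/sucrose buffer with EDTA and 2-mercaptoethanol, ±4 mM CaCl2, for 30 min at 37 °C, stopped with ice-cold 7% TCA and read spectrophotometrically. Activity is the difference between the +Ca2+ and −Ca2+ reactions.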

| SMILES | Activity [1] | Activity [2] | Activity [3] | Activity [4] |
| --- | --- | --- | --- | --- |
| CO[C@@H]1O[C@H](CS(=O)(=O)C[C@H]2O[C@@H](OC)[C@H](O)[C@H](O)[C@@H]2O)[C@@H](O)[C@@H](O)[C@H]1O | -21% | -8% | -33% | 30% |
| CO[C@H]1O[C@H](CS(=O)(=O)C[C@H]2O[C@H](OC)[C@H](O)[C@@H](O)[C@@H]2O)[C@@H](O)[C@H](O)[C@@H]1O | 4% | -3% | -35% | 43% |
| CO[C@H]1O[C@H](CS(=O)(=O)C[C@H]2O[C@H](OC)[C@H](O)[C@@H](O)[C@@H]2O)[C@@H](O)[C@H](O)[C@H]1O | -24% | -14% | -28% | 36% |
| CO[C@H]1O[C@H](CS(=O)(=O)C[C@H]2O[C@H](OC)[C@@H](O)[C@@H](O)[C@@H]2O)[C@@H](O)[C@H](O)[C@@H]1O | -27% | -2% | -29% | 49% |
| CO[C@H]1O[C@H](CS(=O)(=O)C[C@H]2O[C@H](OC)[C@H](O)[C@H](O)[C@@H]2O)[C@@H](O)[C@H](O)[C@H]1O | -17% | -9% | -31% | 30% |
| CO[C@H]1O[C@H](CS(=O)(=O)C[C@H]2O[C@H](OC)[C@H](O)[C@@H](O)[C@H]2O)[C@@H](O)[C@H](O)[C@@H]1O | -25% | -21% | -36% | 53% |
| CO[C@H]1O[C@H](CS(=O)(=O)C[C@H]2O[C@@H](OC)[C@H](O)[C@H](O)[C@@H]2O)[C@@H](O)[C@H](O)[C@@H]1O | -19% | -5% | -27% | 45% |
| CO[C@H]1O[C@H](CS(=O)(=O)C[C@H]2O[C@H](OC)[C@H](O)[C@@H](O)[C@H]2O)[C@@H](O)[C@H](O)[C@H]1O | -8% | -5% | -38% | 32% |
